Consider six molecules from ChEMBL document CHEMBL2169831 (J Med Chem, 2011).

pKd: −log10 of the molar value. Calls of active or inactive are those of the source. No cut-off for these calls is given here.

The nature of data set [1]: Binding affinity to Xenopus laevis oocyte CNGA1/CNGB1 assessed as inhibition of 2 mM cGMP-induced currents at +50 mV potential at 5 uM by patch-clamp method. The settings on record: read-out: Kd(app). The gist of the method: (§1)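 Rod CNGA1 plus CNGB1 cRNA (2:1; 33 ng plus 67 ng) co-injected into stage IV–V Xenopus oocytes, held at 16–18 °C. Inside-out excised patches recorded 3–7 days after injection. Channels were maximally activated with 2 mM cGMP, and compound was added. Steps ran from 0 to −50 and +50 mV. Currents with no cGMP were subtracted, and KD was fitted to a single-site block equation (mean ± SD).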

Data set [2] is described as follows: Binding affinity to Xenopus laevis oocyte CNGA1/CNGB1 assessed as inhibition of 2 mM cGMP-induced currents at -50 mV potential at 5 uM by patch-clamp method. The settings on record: read-out: Kd(app). The gist of the method:
as §1

A short description of data set [3]: Drug degradation in 0.1 M phosphate buffer at pH 7.4 assessed as human butyrylcholinestase-mediated compound hydrolysis rate at 50 uM during first 1 min by spectrophotometric analysis. The settings on record: pH 7.4, 1 min.
For data set [4], the species on record is Xenopus laevis. Description: Inhibition of Xenopus laevis oocyte CNGA1/CNGB1 assessed as inhibition of currents at +50 mV potential at 2 uM by patch-clamp method in presence of 50 uM cGMP. The gist of the method:
(§2)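 Heteromeric rod CNG channels from oocytes co-injected with CNGA1 and CNGB1 cRNA (33 ng:67 ng, 2:1), held at 16–18 °C and recorded 3–7 days later. Excised inside-out patches were stepped from 0 to −50 to +50 mV with sub-saturating cGMP (50 or 100 µM), with or without blocker. Currents without cGMP were subtracted and filtered at 300 Hz. Block was read at +50 mV.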

For data set [5], the species on record is Xenopus laevis. Description: Inhibition of Xenopus laevis oocyte CNGA1/CNGB1 assessed as inhibition of cGMP-induced currents at +50 mV potential at 1 uM by patch-clamp method in presence of 100 uM cGMP. The gist of the method:
as §2

Data set [6] is filed under the species Xenopus laevis. Description: Inhibition of Xenopus laevis oocyte CNGA1/CNGB1 assessed as inhibition of cGMP-induced currents at +50 mV potential at 1 uM by patch-clamp method in presence of 50 uM cGMP. The gist of the method:
as §2

The species named for data set [7] is Xenopus laevis. Description: Inhibition of Xenopus laevis oocyte CNGA1/CNGB1 assessed as inhibition of currents at +50 mV potential at 2 uM by patch-clamp method in presence of 100 uM cGMP. The gist of the method: as §2

On to `CCCCCCCCNc1ccc(C(=S)NCCN(C)C)cc1`, for which the values for the pKd in data set [1] and in data set [2] were 6.15 and 5.74, respectively.

In the case of `CCCCCCCCNc1ccc(C(=O)OCCN(C)C)cc1`, the results for the pKd in data set [1] and in data set [2] were 6.00 and 5.62, respectively. Besides, in data set [3], the Drug degradation is listed as 213 nmol/min/mg. Also, the inhibition entry in the data set filed under Xenopus laevis [4], in the data set listed under Xenopus laevis [5], in the data set listed under Xenopus laevis [6] and in the data set listed under Xenopus laevis [7] was “Active” each time.

In the case of `CCCCCCCCNc1ccc(C(=O)NCCN(C)C)cc1`, the Drug degradation in data set [3] is reported as 1.2 nmol/min/mg.

On to `CCCCNc1ccc(C(=S)NCCN(C)C)cc1`, for which the figures for the negative-log Kd (pKd) in data set [1] and in data set [2] were 6.22 and 5.41, respectively.

On to `CCCCNc1ccc(C(=O)OCCN(C)C)cc1` [TETRACAINE], for which the Drug degradation in data set [3] is given as 132 nmol/min/mg. The inhibition entry in the data set filed under Xenopus laevis [4], in the data set listed under Xenopus laevis [5], in the data set filed under Xenopus laevis [6] and in the data set filed under Xenopus laevis [7] was “Active” in each case.

On to `CCCCNc1ccc(C(=O)NCCN(C)C)cc1`, for which the pKd was 5.36 in data set [1] and 4.54 in data set [2]. Besides, the Drug degradation in data set [3] turned out to be 8.4 nmol/min/mg.
